Measurements published in ChEMBL document CHEMBL5724801, “EUbOPEN Chemogenomics Library - Multiplex” (2024).
“And” between values parts separate entries of the source, which are not always exact repeats. Equal entries are not always repeated.

Tested on: U2OS
Assay: Multiplex assay against U2OS
Type: toxicity, cell-based
Settings: human
Procedure, shortened: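 Live cells carried four stains from seeding: Hoechst33342, BioTracker Green Microtubule Cytoskeleton Dye, MitoTracker Red and Annexin V Alexa Fluor 680. They were imaged on a CQ1 microscope at 37°C and 5% CO2 after compound addition. Using CellPathfinder machine-learning gating, cells were split into Hoechst high-intensity objects or normal cells, normal cells into healthy, pyknosed or fragmented nuclei, and pyknosed cells into mitotic or apoptotic; tubulin, mitochondrial-mass and membrane-permeability phenotypes are per cents of healthy-nucleus cells.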

[1] = 12 h, 1 µM, compound concentration 1 uM
[2] = 12 h, 10 µM, compound concentration 10 uM
[3] = 24 h, 1 µM, compound concentration 1 uM
[4] = 24 h, 10 µM, compound concentration 10 uM
[5] = 48 h, 1 µM, compound concentration 1 uM
[6] = 48 h, 10 µM, compound concentration 10 uM

CCn1c(-c2nonc2N)nc2c(C#CC(C)(C)O)ncc(OCC3CCCNC3)c21 (stereo unspecified)
Population Apoptotic (%) [1]: 30.23% and 52.17% | Population Fragmented Nuclei (%) [1]: 3.38% and 1.86% | Population Healthy Nuclei (%) [1]: 85.45% and 83.85% | Population Hoechst High Intensity Objects (%) [1]: 0% | Population Membrane Permeable-Phenotype (%) [1]: 1.22% and 1.48% | Population Mitochondria Different-Phenotype (%) [1]: 0% and 5.93% | Population Mitotic Cells (%) [1]: 69.77% and 47.83% | Population Normal (%) [1]: 100% | Population Pyknosed Nuclei (%) [1]: 11.17% and 14.29% | Population Tubulin-Different-Phenotype (%) [1]: 0.91% and 0.74% | Total Cell Count [1]: 385 and 161 | Population Apoptotic (%) [2]: 37.04% and 27.91% | Population Fragmented Nuclei (%) [2]: 2.62% and 8.28% | Population Healthy Nuclei (%) [2]: 83.2% and 64.33% | Population Hoechst High Intensity Objects (%) [2]: 0% | Population Membrane Permeable-Phenotype (%) [2]: 0.95% and 4.95% | Population Mitotic Cells (%) [2]: 62.96% and 72.09% | Population Normal (%) [2]: 100% | Population Pyknosed Nuclei (%) [2]: 14.17% and 27.39% | Population Tubulin-Different-Phenotype (%) [2]: 2.52% and 4.95% | Total Cell Count [2]: 381 and 157 | Population Apoptotic (%) [3]: 38.6% and 42.86% | Population Fragmented Nuclei (%) [3]: 2.16% and 1.54% | Population Healthy Nuclei (%) [3]: 86.64% and 84.1% | Population Hoechst High Intensity Objects (%) [3]: 0.2% and 0.51% | Population Membrane Permeable-Phenotype (%) [3]: 0.68% and 5.49% | Population Mitochondria Different-Phenotype (%) [3]: 0.23% and 1.83% | Population Mitotic Cells (%) [3]: 61.4% and 57.14% | Population Normal (%) [3]: 99.8% and 99.49% | Population Pyknosed Nuclei (%) [3]: 11.2% and 14.36% | Population Tubulin-Different-Phenotype (%) [3]: 1.36% and 0% | Total Cell Count [3]: 510 and 196 | Population Apoptotic (%) [4]: 44.32% and 50% | Population Fragmented Nuclei (%) [4]: 2.7% and 7.78% | Population Healthy Nuclei (%) [4]: 77.53% and 56.67% | Population Hoechst High Intensity Objects (%) [4]: 0% | Population Membrane Permeable-Phenotype (%) [4]: 0.29% and 0.98% | Population Mitotic Cells (%) [4]: 55.68% and 50% | Population Normal (%) [4]: 100% | Population Pyknosed Nuclei (%) [4]: 19.78% and 35.56% | Population Tubulin-Different-Phenotype (%) [4]: 3.48% and 3.92% | Total Cell Count [4]: 445 and 180 | Population Apoptotic (%) [5]: 50% and 45.16% | Population Fragmented Nuclei (%) [5]: 2.09% and 2.15% | Population Healthy Nuclei (%) [5]: 90.19% and 88.34% | Population Hoechst High Intensity Objects (%) [5]: 0% | Population Membrane Permeable-Phenotype (%) [5]: 1.22% and 1.39% | Population Mitochondria Different-Phenotype (%) [5]: 0% and 4.51% | Population Mitotic Cells (%) [5]: 50% and 54.84% | Population Normal (%) [5]: 100% | Population Pyknosed Nuclei (%) [5]: 7.72% and 9.51% | Population Tubulin-Different-Phenotype (%) [5]: 0.49% and 1.04% | Total Cell Count [5]: 907 and 326 | Population Apoptotic (%) [6]: 65.03% and 83.08% | Population Fragmented Nuclei (%) [6]: 6.86% and 8.16% | Population Healthy Nuclei (%) [6]: 71.34% and 58.67% | Population Hoechst High Intensity Objects (%) [6]: 0% | Population Membrane Permeable-Phenotype (%) [6]: 1.71% and 7.83% | Population Mitochondria Different-Phenotype (%) [6]: 0.64% and 7.83% | Population Mitotic Cells (%) [6]: 34.97% and 16.92% | Population Normal (%) [6]: 100% | Population Pyknosed Nuclei (%) [6]: 21.8% and 33.16% | Population Tubulin-Different-Phenotype (%) [6]: 2.56% and 7.83%

CN(C)C(=O)Cn1cc(-c2ccc(-c3cncc4ccccc34)cc2)cn1
Population Apoptotic (%) [1]: 68% and 69% | Population Fragmented Nuclei (%) [1]: 22% and 18% | Population Healthy Nuclei (%) [1]: 68% and 69% | Population Hoechst High Intensity Objects (%) [1]: 3% and 0% | Population Membrane Permeable-Phenotype (%) [1]: 8% and 6% | Population Mitochondria Different-Phenotype (%) [1]: 4% and 2% | Population Mitotic Cells (%) [1]: 31% and 30% | Population Normal (%) [1]: 96% and 99% | Population Pyknosed Nuclei (%) [1]: 9% and 11% | Population Tubulin-Different-Phenotype (%) [1]: 5% and 3% | Total Cell Count [1]: 240 and 110 | Population Apoptotic (%) [2]: 66% and 100% | Population Fragmented Nuclei (%) [2]: 21% and 18% | Population Healthy Nuclei (%) [2]: 67% and 75% | Population Hoechst High Intensity Objects (%) [2]: 5% and 3% | Population Membrane Permeable-Phenotype (%) [2]: 20% and 22% | Population Mitochondria Different-Phenotype (%) [2]: 12% and 19% | Population Normal (%) [2]: 94% and 96% | Population Pyknosed Nuclei (%) [2]: 10% and 5% | Population Tubulin-Different-Phenotype (%) [2]: 14% and 23% | Total Cell Count [2]: 205 and 98 | Population Apoptotic (%) [3]: 100% and 90% | Population Fragmented Nuclei (%) [3]: 21% and 15% | Population Healthy Nuclei (%) [3]: 69% and 76% | Population Hoechst High Intensity Objects (%) [3]: 3% and 1% | Population Membrane Permeable-Phenotype (%) [3]: 5% and 8% | Population Mitochondria Different-Phenotype (%) [3]: 2% and 6% | Population Mitotic Cells (%) [3]: 0% and 9% | Population Normal (%) [3]: 96% and 98% | Population Pyknosed Nuclei (%) [3]: 8% | Population Tubulin-Different-Phenotype (%) [3]: 4% | Total Cell Count [3]: 278 and 127 | Population Apoptotic (%) [4]: 54% and 80% | Population Fragmented Nuclei (%) [4]: 25% and 11% | Population Healthy Nuclei (%) [4]: 64% and 84% | Population Hoechst High Intensity Objects (%) [4]: 3% and 2% | Population Membrane Permeable-Phenotype (%) [4]: 19% and 16% | Population Mitochondria Different-Phenotype (%) [4]: 9% and 15% | Population Mitotic Cells (%) [4]: 45% and 20% | Population Normal (%) [4]: 96% and 97% | Population Pyknosed Nuclei (%) [4]: 9% and 4% | Population Tubulin-Different-Phenotype (%) [4]: 10% and 14% | Total Cell Count [4]: 244 and 110 | Population Apoptotic (%) [5]: 87% and 88% | Population Fragmented Nuclei (%) [5]: 18% and 20% | Population Healthy Nuclei (%) [5]: 69% and 67% | Population Hoechst High Intensity Objects (%) [5]: 2% and 3% | Population Membrane Permeable-Phenotype (%) [5]: 6% and 12% | Population Mitochondria Different-Phenotype (%) [5]: 3% and 9% | Population Mitotic Cells (%) [5]: 12% and 11% | Population Normal (%) [5]: 97% and 96% | Population Pyknosed Nuclei (%) [5]: 12% and 11% | Population Tubulin-Different-Phenotype (%) [5]: 4% and 9% | Total Cell Count [5]: 333 and 163 | Population Apoptotic (%) [6]: 74% and 92% | Population Fragmented Nuclei (%) [6]: 22% and 21% | Population Healthy Nuclei (%) [6]: 62% and 68% | Population Hoechst High Intensity Objects (%) [6]: 2% | Population Membrane Permeable-Phenotype (%) [6]: 15% and 20% | Population Mitochondria Different-Phenotype (%) [6]: 8% and 14% | Population Normal (%) [6]: 97% | Population Pyknosed Nuclei (%) [6]: 14% and 9% | Population Tubulin-Different-Phenotype (%) [6]: 8% and 16% | Total Cell Count [6]: 302 and 149

O=C(NCC(=O)N1CC[C@H](N[C@H]2CC[C@@](O)(c3ccc(-c4ncccn4)cn3)CC2)C1)c1cccc(C(F)(F)F)c1 [PF-4136309]
Population Apoptotic (%) [1]: 79% and 93% | Population Fragmented Nuclei (%) [1]: 25% and 13% | Population Healthy Nuclei (%) [1]: 64% and 74% | Population Hoechst High Intensity Objects (%) [1]: 1% and 4% | Population Membrane Permeable-Phenotype (%) [1]: 6% and 11% | Population Mitochondria Different-Phenotype (%) [1]: 3% and 5% | Population Normal (%) [1]: 98% and 95% | Population Pyknosed Nuclei (%) [1]: 9% and 12% | Population Tubulin-Different-Phenotype (%) [1]: 4% and 8% | Total Cell Count [1]: 249 and 138 | Population Apoptotic (%) [2]: 68% and 60% | Population Fragmented Nuclei (%) [2]: 25% and 22% | Population Healthy Nuclei (%) [2]: 62% and 66% | Population Hoechst High Intensity Objects (%) [2]: 4% and 1% | Population Membrane Permeable-Phenotype (%) [2]: 15% and 25% | Population Mitochondria Different-Phenotype (%) [2]: 4% and 10% | Population Mitotic Cells (%) [2]: 31% and 40% | Population Normal (%) [2]: 95% and 98% | Population Pyknosed Nuclei (%) [2]: 12% and 11% | Population Tubulin-Different-Phenotype (%) [2]: 9% and 11% | Total Cell Count [2]: 242 and 90 | Population Apoptotic (%) [3]: 80% and 91% | Population Fragmented Nuclei (%) [3]: 22% and 16% | Population Healthy Nuclei (%) [3]: 69% and 76% | Population Hoechst High Intensity Objects (%) [3]: 1% and 3% | Population Membrane Permeable-Phenotype (%) [3]: 4% and 5% | Population Mitochondria Different-Phenotype (%) [3]: 2% and 4% | Population Mitotic Cells (%) [3]: 20% and 8% | Population Normal (%) [3]: 98% and 96% | Population Pyknosed Nuclei (%) [3]: 8% and 7% | Population Tubulin-Different-Phenotype (%) [3]: 2% | Total Cell Count [3]: 304 and 169 | Population Apoptotic (%) [4]: 83% and 75% | Population Fragmented Nuclei (%) [4]: 23% and 21% | Population Healthy Nuclei (%) [4]: 62% and 70% | Population Hoechst High Intensity Objects (%) [4]: 3% and 0% | Population Membrane Permeable-Phenotype (%) [4]: 10% and 15% | Population Mitochondria Different-Phenotype (%) [4]: 3% and 11% | Population Mitotic Cells (%) [4]: 16% and 25% | Population Normal (%) [4]: 96% and 99% | Population Pyknosed Nuclei (%) [4]: 13% and 7% | Population Tubulin-Different-Phenotype (%) [4]: 3% and 7% | Total Cell Count [4]: 271 and 102 | Population Apoptotic (%) [5]: 87% and 96% | Population Fragmented Nuclei (%) [5]: 14% and 12% | Population Healthy Nuclei (%) [5]: 74% and 75% | Population Hoechst High Intensity Objects (%) [5]: 2% and 3% | Population Membrane Permeable-Phenotype (%) [5]: 4% and 6% | Population Mitochondria Different-Phenotype (%) [5]: 3% | Population Mitotic Cells (%) [5]: 12% and 4% | Population Normal (%) [5]: 97% and 96% | Population Pyknosed Nuclei (%) [5]: 11% | Population Tubulin-Different-Phenotype (%) [5]: 3% and 4% | Total Cell Count [5]: 443 and 224 | Population Apoptotic (%) [6]: 69% and 92% | Population Fragmented Nuclei (%) [6]: 22% and 20% | Population Healthy Nuclei (%) [6]: 61% and 60% | Population Hoechst High Intensity Objects (%) [6]: 4% and 0% | Population Membrane Permeable-Phenotype (%) [6]: 9% and 15% | Population Mitochondria Different-Phenotype (%) [6]: 5% and 8% | Population Normal (%) [6]: 95% and 100% | Population Pyknosed Nuclei (%) [6]: 15% and 18% | Population Tubulin-Different-Phenotype (%) [6]: 4% | Total Cell Count [6]: 360 and 138
